# Compounds with a hit are over-represented: about 1.5% of the library has one in this group of screens.
# OXTR potentiator: potentiators of human oxytocin receptor; P30559; CHO-OTR cells, Fluo-8 calcium fluorescence, potentiator mode; 0% = oxytocin EC15, 100% = EC100; activation, % at 3 µM; hit rate 0.061% among 320,000; AID 2445;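 active = activation above that plate's cutoff, the mean activation of tested compounds plus 3 SD, cut at about 6.6% in these data, passing the limit was not always enough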;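 also: 100% uses oxytocin at 75 nM as the full agonist control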
#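 Measured by – Fluo-8 calcium dye fluorescence · Test system – human OTR in CHO cells · Dosing – one concentration, 3.0 µM compound · Controls – EC15 oxytocin alone as 0%, 75 nM oxytocin as 100% · Evaluation – normalized max/min fluorescence ratio, % activation · Timing – 6 min pre-incubation, 100 s read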
# M4 ag: CHRM4 agonism in calcium assay; CHO-K1 hM4/Gqi5, Fluo-8 calcium fluorescence; vehicle 0%, full acetylcholine response 100%; activation, % at 3 µM; hit rate 0.14% among 360,000; AID 624127;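 active = activation above the run mean over all test wells plus 3 SD, cut at about 32% in these data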;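 also: peak over basal fluorescence ratio per well then scaled between controls; 0% = DMSO wells and 100% = acetylcholine at EC100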
# Target sequence (P08173 whole entry, looked up): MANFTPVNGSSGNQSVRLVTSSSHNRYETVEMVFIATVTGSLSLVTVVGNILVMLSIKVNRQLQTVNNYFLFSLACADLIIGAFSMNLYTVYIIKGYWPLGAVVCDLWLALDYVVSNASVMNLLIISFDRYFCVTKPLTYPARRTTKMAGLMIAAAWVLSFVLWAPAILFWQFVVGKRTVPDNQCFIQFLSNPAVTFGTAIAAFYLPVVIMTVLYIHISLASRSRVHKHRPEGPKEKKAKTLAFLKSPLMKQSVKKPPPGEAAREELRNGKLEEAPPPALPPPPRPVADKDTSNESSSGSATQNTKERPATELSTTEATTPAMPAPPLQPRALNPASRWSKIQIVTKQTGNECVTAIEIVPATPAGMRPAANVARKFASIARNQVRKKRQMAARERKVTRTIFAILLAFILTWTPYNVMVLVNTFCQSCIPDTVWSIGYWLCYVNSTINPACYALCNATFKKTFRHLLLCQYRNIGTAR
# OXTR agonist: human OXTR agonism; P30559; AID 2435; activation, % at 3 µM; hit rate 0.32% among 320,000; CHO-OTR cells, Fluo-8 calcium fluorescence; normalized: DMSO 0%, oxytocin 100%;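 active = activation above the mean of all tested compounds plus 3 SD, cutoff set per screening run, cut at about 20% in these data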;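 also: peak over basal fluorescence ratio from a 100 s FLIPR kinetic read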
# M4 PAM: CHRM4 positive allosteric modulation; P08173; activation, % at 3 µM; CHO-K1 hM4/Gqi5, Fluo-8 calcium fluorescence, ACh EC20; 0% = ACh EC20, 100% = maximal ACh; hit rate 0.4% among 360,000;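 active = activation above its plate's cutoff, the mean activation of sample wells plus 3 SD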
# V1R ag counter: activates human V1a receptor in oxytocin agonist counter-screen. P37288. CHO-V1R cells, Fluo-8 calcium fluorescence, agonist mode; 0% DMSO, 100% 3 nM vasopressin. activation, % at 3 µM. hit rate 0.25% among 320,000. AID 2797;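 active = activation above the mean activation of all tested compounds plus 3 SD, per screening run, cut at about 20% in these data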;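 also: signal is peak over basal fluorescence ratio across a 100 second FLIPR read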
# M4 antag: blocks acetylcholine activation of human M4 receptor; P08173; CHO-hM4 cells, ACh EC80, Fluo-8 calcium fluorescence; inhibition, % at 3 µM; hit rate 0.73% among 360,000; AID 624125;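 active = inhibition above its plate's cutoff, the mean inhibition of sample wells plus 3 SD, cut at about 27% in these data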;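 also: 0% = acetylcholine EC80 with DMSO and 100% = DMSO without agonist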
# V1aR agonist cf: confirmation of human vasopressin V1a receptor agonists | shares compounds with V1R ag counter | CHO-V1R cells, Fluo-8 calcium fluorescence, agonist | activation, % at 3 µM | AID 434964 | hit rate 20% among 180;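 active = average activation exceeds primary screen hit cutoff, cut at about 21% in these data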;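 also: peak over basal fluorescence ratio during a 100 s FLIPR read; 0% = DMSO only wells and 100% = 3 nM vasopressin wells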
# OXTR counter: OXTR agonism, counter-screen for V1R agonists | shares compounds with V1R ag counter | CHO-OTR cells, Fluo-8 calcium fluorescence, agonist | activation, % at 3 µM | hit rate 10% among 180;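 active = mean activation over three repeats above the cutoff from the earlier oxytocin receptor agonist screen, cut at about 20% in these data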;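 also: peak over minimum fluorescence ratio within a 100 second FLIPR read; 0% = DMSO only wells and 100% = oxytocin high control wells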
# Starred values were filed as active, the others as inactive; · = no result given.
SMILES,OXTR potentiator,M4 ag,OXTR agonist,M4 PAM,V1R ag counter,M4 antag,V1aR agonist cf,OXTR counter
CC(C)(C)C(=O)c1sc2nc(-c3cccs3)cc(C(F)(F)F)c2c1N,-5,1,3,-1,4,9,·,·
CCOC(=O)C1=C(N)N2C(=O)C(C)SC2=C(C(=O)OCC)C1c1ccccc1 (stereo unspecified),-10,0,0,7,1,-9,·,·
CCn1c(=O)c(C(=O)NNC(=O)c2cccc(Cl)c2)c(O)c2ccccc21,-11,27,14,5,26*,-21,17,11
ONC(=Nc1ccccc1Cl)c1ccccc1Cl,-10,2,3,-3,20*,1,1,2
COc1ccc(CNCCNC(=O)c2nonc2N)cc1OC,3,0,2,1,1,9,·,·
Cc1c2cc[n+](CCN3CCCCC3)cc2c(C)c2c1[nH]c1ccc(O)cc12,·,0,·,5,·,-3,·,·
CCOC(=O)c1c(NC(=O)CSc2nc3ccc(C)cc3[nH]2)sc2c1CC(C)(C)NC2(C)C,-14,1,15,4,22*,-7,2,9
COc1cccc(N2CCN(C(=O)C3CCCN(S(=O)(=O)c4ccc5c(c4)oc(=O)n5C)C3)CC2)c1 (stereo unspecified),-12,4,6,0,9,-3,·,·
CCSc1nc(O)cc(=O)n1CC,-1,4,5,-5,25*,4,0,0
Cc1cc(S(=O)(=O)NCCCN2CCOCC2)ccc1Br,-1,0,0,-3,0,8,·,·
O=C(Nc1cccc(Cl)c1)Nc1ccc2nccnc2c1,-15,27,14,-14,23*,9,10,10
CCc1ccc(N=Nc2ccc(O)c3[nH]cnc23)cc1,-8,48*,14,-13,23*,28*,26*,16
Cc1ccc(NC(=O)Nc2c(C)n(C)n(-c3ccccc3)c2=O)cc1,-6,0,1,0,21*,-2,0,0
CCCNc1cc(=S)nc(N)[nH]1,0,2,0,3,-1,12,·,·
COc1ccc(-c2nnc(N3CCOCC3)c3ccccc23)cc1,-1,0,-1,-3,0,4,·,·
Cc1ccc(C)c(NC(=S)NNC(=O)c2csc3c2CCCC3)c1,-6,1,1,7,-1,3,·,·
O=C(/C=C/c1cccc([N+](=O)[O-])c1)OCC1CCCO1 (stereo unspecified),·,2,·,0,·,-13,·,·
CCOc1ccc(C(=O)CCNC(Cc2cnc[nH]2)C(=O)O)cc1 (stereo unspecified),-1,1,0,6,-1,-6,·,·
Cc1ccc(CNC(=O)c2cccc3c2C(=O)c2ccc(N4CCCCC4)cc2S3(=O)=O)cc1,-5,99*,14,-17,22*,14,19,10
O=[N+]([O-])c1cccc(C(=Nc2ccccc2Cl)NO)c1,3,-1,-1,2,0,0,·,·
Nc1nonc1-n1nnc(C(=O)N/N=C/c2ccc(Cl)cc2Cl)c1CN1CCOCC1,-3,1,0,-7,0,10,·,·
Nc1c(C(=O)Nc2nccs2)sc2nc(-c3cccs3)cc(C(F)(F)F)c12,-18,21,19,-17,34*,22,24*,34*
Cc1ccc(S(=O)c2snnc2C)cc1 (stereo unspecified),-12,1,0,1,0,3,·,·
COC(=O)C1=NN(C(=O)c2ccc(C)cc2)C(O)(c2ccc(Cl)cc2)C1 (stereo unspecified),-6,·,13,·,33*,·,6,18
COc1cc(OC)c(OC)cc1/C=C1\Oc2cc(OS(C)(=O)=O)ccc2C1=O,-7,2,17,-3,21*,5,15,17
SMILES,OXTR potentiator,M4 ag,OXTR agonist,M4 PAM,V1R ag counter,M4 antag,V1aR agonist cf,OXTR counter
COc1ccc(OC)c(C2=NS(=O)(=O)N(C)C(C(=O)NCc3cccs3)=C2)c1,-9,7,16,-4,22*,5,11,25*
Cc1csc2nc(CSc3nc4ccccc4o3)cn12,-16,1,0,-4,1,3,·,·
CC(O)CNc1nc2sc3c(c2c(=O)n1CCc1ccccc1)CCCCC3 (stereo unspecified),-14,7,0,-3,-1,-4,·,·
Cc1ccc(OCc2cc(C(=O)NCc3ccc(OC(F)(F)F)cc3)no2)cn1,-8,14,19,1,28*,-2,14,21*
Cc1ccc2[nH]c(C(=O)N/N=C/c3ccccc3O)c(C)c2c1,-16,12,5,-6,22*,-12,1,0
CS(=O)(=O)N(CC(=O)NC1CC2CCC1C2)c1cccc(C(F)(F)F)c1 (stereo unspecified),-15,1,-1,-3,0,0,·,·
Cc1nnc(-c2ccccc2)c(=O)n1/N=C/c1c(O)ccc2ccccc12,-12,15,16,-8,25*,15,24*,22*
C=CCn1cc(CN2CCC(C(=O)Nc3cccc(-c4cccc(Cl)c4)c3)CC2)c(C)n1,-8,15,5,-11,22*,8,0,0
Cc1ccc(C)c(Nc2c([N+](=O)[O-])ccc3nonc23)c1,-8,1,11,0,22*,-3,18,5
CCOC(=O)c1csc(NC(=O)COc2ccc(Cl)cc2Cl)n1,-8,8,10,-4,22*,-12,5,10
CN1C=Nc2c(ncn2C2CCC(CO)O2)C1O (stereo unspecified),·,1,·,2,·,-4,·,·
Cc1ccc(OCCOc2ccc(Br)cc2)c([N+](=O)[O-])n1,-6,3,-2,0,0,4,·,·
COc1ccc(NC(=O)C2CCN(S(=O)(=O)c3cccs3)CC2)cc1OC,-6,12,2,5,3,-9,·,·
